Data from ChEMBL document CHEMBL2321839, “Novel limonene and citral based 2,5-disubstituted-1,3,4-oxadiazoles: a natural product coupled approach to semicarbazones for antiepileptic activity” (Bioorg Med Chem Lett, 2013).
Active and inactive are the calls of the source. The calls are words filed in the database; no cut-off is given here.

How the values were obtained:
Mus musculus [1] = assay: Antiepileptic activity in ip dosed Swiss albino mouse assessed as protection against scPTZ-induced seizures after 0.5 hrs; type: functional; details: read-out: MED
Summary of the method: (§1)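 Male Swiss albino mice (18–25 g), compounds given ip at 30, 100 and 300 mg/kg. Seizures induced by maximal electroshock (MES) or subcutaneous pentylenetetrazole (scPTZ). Protection scored at 0.5 and 4.0 h after dosing.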

Mus musculus [2] = assay: Antiepileptic activity in ip dosed Swiss albino mouse assessed as protection against maximal-electric shock-induced seizures after 4 hrs; type: functional; details: read-out: MED; summary of the method: as §1
Mus musculus [3] = assay: Antiepileptic activity in ip dosed Swiss albino mouse assessed as protection against maximal-electric shock-induced seizures after 0.5 hrs; type: functional; details: read-out: MED; summary of the method: as §1
Rattus norvegicus [4] = assay: Antiepileptic activity in Wistar rat assessed as protection against scSTY-induced seizures at 300 mg/kg, ip measured after 4 hrs; type: functional, organism-based; parameters: dose 300 mg/kg
Summary of the method: (§2)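 Male Wistar rats (100–150 g), compounds given ip at 30, 100 and 300 mg/kg. Seizures induced by subcutaneous strychnine (scSTY). Activity read 0.5 and 4.0 h after dosing. Reported as the minimal dose active in at least half of the animals; a dash means no activity at 300 mg/kg.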

Rattus norvegicus [5] = assay: Antiepileptic activity in Wistar rat assessed as protection against scSTY-induced seizures at 300 mg/kg, ip measured after 0.5 hrs; type: functional, organism-based; parameters: dose 300 mg/kg; summary of the method: as §2
Mus musculus [6] = assay: Neurotoxicity against ip dosed Swiss albino mouse after 0.5 hrs by rotarod test; type: toxicity, organism-based; details: in vivo
Summary of the method: (§3)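 Acute neurotoxicity tested by rotorod in male Swiss albino mice (18–25 g) given 30, 100 or 300 mg/kg ip. Read at 0.5 and 4.0 h post-dose. Result is the minimal dose causing toxicity in half or more of the animals; a dash means none up to 300 mg/kg.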

Mus musculus [7] = assay: Neurotoxicity against ip dosed Swiss albino mouse after 4 hrs by rotarod test; type: toxicity, organism-based; details: in vivo; summary of the method: as §3
Mus musculus [8] = assay: Antiepileptic activity in ip dosed Swiss albino mouse assessed as protection against scPTZ-induced seizures after 4 hrs; type: functional; details: read-out: MED; summary of the method: as §1
Mus musculus [9] = assay: Antiepileptic activity in Swiss albino mouse assessed as protection against maximal-electric shock-induced seizures at 300 mg/kg, ip measured after 4 hrs; type: functional, organism-based; parameters: dose 300 mg/kg; summary of the method: as §1
Rattus norvegicus [10] = assay: Antiepileptic activity in ip dosed Wistar rat assessed as protection against scSTY-induced seizures after 0.5 hrs; type: functional; details: read-out: MED
Summary of the method: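 Subcutaneous strychnine seizure test in Wistar rats (male, 100–150 g), compounds given ip at 30, 100 and 300 mg/kg. Protection read 0.5 and 4.0 h after dosing.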

Mus musculus [11] = assay: Antiepileptic activity in Swiss albino mouse assessed as protection against scPTZ-induced seizures at 300 mg/kg, ip measured after 4 hrs; type: functional, organism-based; parameters: dose 300 mg/kg; summary of the method: as §1
Mus musculus [12] = assay: Neurotoxicity against Swiss albino mouse by rotarod test at 300 mg/kg, ip after 4 hrs; type: toxicity, organism-based; parameters: dose 300 mg/kg, route intraperitoneal; details: in vivo; summary of the method: as §3
Mus musculus [13] = assay: Neurotoxicity against Swiss albino mouse by rotarod test at 300 mg/kg, ip after 0.5 hrs; type: toxicity, organism-based; parameters: dose 300 mg/kg, route intraperitoneal; details: in vivo; summary of the method: as §3
Rattus norvegicus [14] = assay: Antiepileptic activity in Wistar rat assessed as GABA level in medulla oblangata per 100 mg at 30 mg/kg ip after 2 hrs (reference value: 31.86 +/- 4.65 ug); type: functional, Medulla oblongata; details: route intraperitoneal
Rattus norvegicus [15] = assay: Antiepileptic activity in Wistar rat assessed as GABA level in midbrain per 100 mg at 30 mg/kg ip after 2 hrs (reference value: 35.42 +/- 2.14 ug); type: functional; details: route intraperitoneal
Rattus norvegicus [16] = assay: Antiepileptic activity in Wistar rat assessed as GABA level in cerebellum per 100 mg at 30 mg/kg ip after 2 hrs (reference value: 23.48+/- 2.48 ug); type: functional; details: route intraperitoneal
Rattus norvegicus [17] = assay: Antiepileptic activity in Wistar rat assessed as protection against maximal electric shock-induced seizures at 30 mg/kg, po measured at 2 hrs; type: functional
Summary of the method: (§4)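 Single oral dose of 30 mg/kg in Wistar rats (100–150 g), tested by MES challenge at 0.25, 0.5, 1, 2 and 4 h.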

Rattus norvegicus [18] = assay: Antiepileptic activity in Wistar rat assessed as protection against maximal electric shock-induced seizures at 30 mg/kg, po measured at 0.25 hrs; type: functional; summary of the method: as §4
Mus musculus [19] = assay: Antiepileptic activity in Swiss albino mouse assessed as protection against scPTZ-induced seizures at 300 mg/kg, ip measured after 0.5 hrs; type: functional, organism-based; parameters: dose 300 mg/kg; summary of the method: as §1
Rattus norvegicus [20] = assay: Antiepileptic activity in Wistar rat assessed as protection against maximal electric shock-induced seizures at 30 mg/kg, po measured at 4 hrs; type: functional; summary of the method: as §4
Rattus norvegicus [21] = assay: Neurotoxicity in Wistar rat at 30 mg/kg, po measured at 0.25 hrs by rotarod test; type: toxicity, organism-based; parameters: dose 30 mg/kg, route oral; details: in vivo
Summary of the method: (§5)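 Neurotoxicity assessed in Wistar rats (100–150 g) after a 30 mg/kg oral dose, read at 0.25, 0.5, 1, 2 and 4 h.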

Rattus norvegicus [22] = assay: Antiepileptic activity in Wistar rat assessed as GABA level in medulla oblangata per 100 mg at 100 mg/kg ip after 2 hrs (reference value: 31.86 +/- 4.65 ug); type: functional, Medulla oblongata; details: route intraperitoneal
Rattus norvegicus [23] = assay: Neurotoxicity in Wistar rat at 30 mg/kg, po measured at 2 hrs by rotarod test; type: toxicity, organism-based; parameters: dose 30 mg/kg, route oral; details: in vivo; summary of the method: as §5
Rattus norvegicus [24] = assay: Neurotoxicity in Wistar rat at 30 mg/kg, po measured at 4 hrs by rotarod test; type: toxicity, organism-based; parameters: dose 30 mg/kg, route oral; details: in vivo; summary of the method: as §5
Rattus norvegicus [25] = assay: Antiepileptic activity in Wistar rat assessed as protection against maximal electric shock-induced seizures at 30 mg/kg, po measured at 1 hr; type: functional; summary of the method: as §4
Rattus norvegicus [26] = assay: Antiepileptic activity in Wistar rat assessed as GABA level in midbrain per 100 mg at 100 mg/kg ip after 2 hrs (reference value: 35.42 +/- 2.14 ug); type: functional; details: route intraperitoneal
Rattus norvegicus [27] = assay: Antiepileptic activity in Wistar rat assessed as GABA level in cerebellum per 100 mg at 100 mg/kg ip after 2 hrs (reference value: 23.48+/- 2.48 ug); type: functional; details: route intraperitoneal
Rattus norvegicus [28] = assay: Neurotoxicity in Wistar rat at 30 mg/kg, po measured at 1 hr by rotarod test; type: toxicity, organism-based; parameters: dose 30 mg/kg, route oral; details: in vivo; summary of the method: as §5
Rattus norvegicus [29] = assay: Antiepileptic activity in ip dosed Wistar rat assessed as protection against scSTY-induced seizures after 4 hrs; type: functional; details: read-out: MED; summary of the method: as §2
Rattus norvegicus [30] = assay: Antiepileptic activity in Wistar rat assessed as protection against maximal electric shock-induced seizures at 30 mg/kg, po measured at 0.5 hrs; type: functional; summary of the method: as §4
Rattus norvegicus [31] = assay: Neurotoxicity in Wistar rat at 30 mg/kg, po measured at 0.5 hrs by rotarod test; type: toxicity, organism-based; parameters: dose 30 mg/kg, route oral; details: in vivo; summary of the method: as §5
Mus musculus [32] = assay: Antiepileptic activity in Swiss albino mouse assessed as protection against maximal-electric shock-induced seizures at 300 mg/kg, ip measured after 0.5 hrs; type: functional, organism-based; parameters: dose 300 mg/kg; summary of the method: as §1

Structure (SMILES) | minimal effective dose (Mus musculus [1]) [mg/kg] | minimal effective dose (Mus musculus [2]) [mg/kg] | minimal effective dose (Mus musculus [3]) [mg/kg] | Activity (Rattus norvegicus [4]) | Activity (Rattus norvegicus [5]) | minimal effective dose (Mus musculus [8]) [mg/kg] | Activity (Mus musculus [9]) | minimal effective dose (Rattus norvegicus [10]) [mg/kg] | Activity (Mus musculus [12]) | Activity (Mus musculus [13]) | Activity (Rattus norvegicus [17]) [%] | Activity (Rattus norvegicus [18]) [%] | Activity (Rattus norvegicus [20]) [%] | Activity (Rattus norvegicus [21]) | Activity (Rattus norvegicus [22]) [µg] | Activity (Rattus norvegicus [23]) | Activity (Rattus norvegicus [24]) | Activity (Rattus norvegicus [25]) [%] | Activity (Rattus norvegicus [26]) [µg] | Activity (Rattus norvegicus [27]) [µg] | also measured
NC(=O)N1c2ccccc2C=Cc2ccccc21 [CARBAMAZEPINE] | 100 | 100 | 30 | inactive | inactive | 300 |  |  |  |  |  |  |  |  |  |  |  |  |  |  | MTC (Mus musculus [6]): 100 mg/kg; MTC (Mus musculus [7]): 300 mg/kg
CCCC(CCC)C(=O)[O-].[Na+] [VALPROATE SODIUM] | 300 |  | 300 | inactive |  |  | inactive | 300 | Non-toxic | Non-toxic |  |  |  |  |  |  |  |  |  |  | Activity (Mus musculus [11]): inactive
CN1C(=O)CC(=O)N(c2ccccc2)c2cc(Cl)ccc21 [CLOBAZAM] |  |  |  |  |  |  |  |  |  |  |  |  |  |  |  |  |  |  |  |  | Activity (Rattus norvegicus [14]): 47.53 µg; Activity (Rattus norvegicus [15]): 69.51 µg; Activity (Rattus norvegicus [16]): 35.44 µg
CC(C)=CC/C=C(/C)C/C=N/NC(=O)Nc1nnc(-c2ccc([N+](=O)[O-])cc2)o1 |  | 300 | 100 |  | inactive | 300 |  |  | Non-toxic | Non-toxic | 25 | 50 | 50 | Non-toxic | 36.72 | Non-toxic | Non-toxic | 25 | 62.56 | 32.04 | Activity (Mus musculus [19]): inactive; Activity (Rattus norvegicus [28]): Non-toxic; minimal effective dose (Rattus norvegicus [29]): 300 mg/kg; Activity (Rattus norvegicus [30]): 0%; Activity (Rattus norvegicus [31]): Non-toxic
CCC1(C)CC(=O)NC1=O (centres undefined) [ETHOSUXIMIDE] | 100 |  |  | inactive |  | 300 | inactive | 300 | Non-toxic | Non-toxic |  |  |  |  |  |  |  |  |  |  | Activity (Mus musculus [32]): inactive
C=C(C)[C@@H]1CC=C(C)/C(=N/NC(=O)Nc2nnc(-c3ccc([N+](=O)[O-])cc3)o2)C1 | 100 | 300 | 100 |  | inactive | 300 |  |  | Non-toxic | Non-toxic | 50 | 75 | 50 | Non-toxic | 48.59 | Non-toxic | Non-toxic | 25 | 66.6 | 28.64 | Activity (Rattus norvegicus [28]): Non-toxic; minimal effective dose (Rattus norvegicus [29]): 300 mg/kg; Activity (Rattus norvegicus [30]): 25%; Activity (Rattus norvegicus [31]): Non-toxic
